# Experimental data published in ChEMBL document CHEMBL1134472, “Synthesis and NMR-driven conformational analysis of taxol analogues conformationally constrained on the C13 side chain” (2001).
# Active and inactive are the calls of the source. The rule behind the calls is not given here.
# How the values were obtained:
# MCF7 = assay: Cytotoxicity against MCF-7 cells with reference to taxol; format: functional; settings: Homo sapiens
# How it was run: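 Result is the test compound's ED50 in MCF7 cells divided by the paclitaxel ED50 from the same cytotoxicity assay.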
# [1] = biological target: Tubulin alpha chain (Sus scrofa) (UniProt P02550); assay: Tubulin binding with reference to taxol was determined by tubulin assembly assay
# Chain of Tubulin alpha chain (Sus scrofa) (P02550 whole entry, looked up): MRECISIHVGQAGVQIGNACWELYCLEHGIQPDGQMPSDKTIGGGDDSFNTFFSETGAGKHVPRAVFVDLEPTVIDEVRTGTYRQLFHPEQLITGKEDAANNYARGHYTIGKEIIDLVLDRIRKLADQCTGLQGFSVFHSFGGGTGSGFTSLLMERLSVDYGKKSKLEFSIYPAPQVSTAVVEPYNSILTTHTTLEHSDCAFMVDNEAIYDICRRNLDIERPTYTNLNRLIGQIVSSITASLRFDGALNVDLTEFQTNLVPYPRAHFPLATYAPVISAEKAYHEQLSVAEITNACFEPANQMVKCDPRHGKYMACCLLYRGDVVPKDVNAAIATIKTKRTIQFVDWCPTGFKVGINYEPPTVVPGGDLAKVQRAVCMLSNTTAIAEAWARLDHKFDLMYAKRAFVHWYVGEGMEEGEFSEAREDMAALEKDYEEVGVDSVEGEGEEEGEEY
# How it was run: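 Activity is the ED50 in a tubulin assembly assay, given as a ratio to the paclitaxel ED50 from the same assay.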
SMILES,ED50/ED50(Taxol) (MCF7) [dimensionless ratio],ED50/ED50(Taxol) (dimensionless ratio) [1],ED50 [1]
CC(=O)O[C@H]1C(=O)[C@@]2(C)[C@H]([C@H](OC(=O)c3ccccc3)[C@]3(O)CC(OC(=O)[C@@]4(O)CCc5ccccc5[C@@H]4NC(=O)c4ccccc4)C(C)=C1C3(C)C)[C@]1(OC(C)=O)CO[C@@H]1C[C@@H]2O (stereo not given in full),333,42,
CC(=O)O[C@H]1C(=O)[C@@]2(C)[C@H]([C@H](OC(=O)c3ccccc3)[C@]3(O)C[C@H](OC(=O)[C@H](O)[C@@H](NC(=O)c4ccccc4)c4ccccc4)C(C)=C1C3(C)C)[C@]1(OC(C)=O)CO[C@@H]1C[C@@H]2O [PACLITAXEL],4,,
CC(=O)O[C@H]1C(=O)[C@@]2(C)[C@H]([C@H](OC(=O)c3ccccc3)[C@]3(O)CC(OC(=O)[C@@]4(O)Cc5ccccc5[C@@H]4NC(=O)c4ccccc4)C(C)=C1C3(C)C)[C@]1(OC(C)=O)CO[C@@H]1C[C@@H]2O (stereo not given in full),9,4,
CC(=O)O[C@@]12CO[C@@H]1C[C@H](O)[C@@]1(C)C(=O)[C@H](O)C3=C(C)C(OC(=O)[C@@]4(O)CCc5ccccc5[C@@H]4NC(=O)OC(C)(C)C)C[C@@](O)([C@@H](OC(=O)c4ccccc4)[C@H]21)C3(C)C (stereo not given in full),239,30,
CC(=O)O[C@H]1C(=O)[C@@]2(C)[C@H]([C@H](OC(=O)c3ccccc3)[C@]3(O)CC(OC(=O)[C@]4(O)Cc5ccccc5[C@@H]4NC(=O)c4ccccc4)C(C)=C1C3(C)C)[C@]1(OC(C)=O)CO[C@@H]1C[C@@H]2O (stereo not given in full),1600,,inactive
CC(=O)O[C@@]12CO[C@@H]1C[C@H](O)[C@@]1(C)C(=O)[C@H](O)C3=C(C)C(OC(=O)[C@@]4(O)Cc5ccccc5[C@@H]4NC(=O)OC(C)(C)C)C[C@@](O)([C@@H](OC(=O)c4ccccc4)[C@H]21)C3(C)C (stereo not given in full),,7,
